Screening data from PubChem.
Kir21 inh – Kir2.1 (mouse) channel inhibition; 0.85% of 310,000 active; P35561; HEK293-Kir2.1, FluxOR thallium flux fluorescence; active compounds read low; B-score at 10 µM; AID 1672;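 active = fluorescence ratio B-score at or below minus 3 SD of library scores, with starting-brightness B-score within 2 SD, cut at about -4.2 in these data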;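 also: channel flux triggered by added potassium and thallium sulfate stimulus; B-score of peak minus minimum fluorescence over baseline after thallium stimulus; more negative B-score means stronger Kir2.1 block with less thallium influx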
Target sequence (P35561 whole entry, looked up): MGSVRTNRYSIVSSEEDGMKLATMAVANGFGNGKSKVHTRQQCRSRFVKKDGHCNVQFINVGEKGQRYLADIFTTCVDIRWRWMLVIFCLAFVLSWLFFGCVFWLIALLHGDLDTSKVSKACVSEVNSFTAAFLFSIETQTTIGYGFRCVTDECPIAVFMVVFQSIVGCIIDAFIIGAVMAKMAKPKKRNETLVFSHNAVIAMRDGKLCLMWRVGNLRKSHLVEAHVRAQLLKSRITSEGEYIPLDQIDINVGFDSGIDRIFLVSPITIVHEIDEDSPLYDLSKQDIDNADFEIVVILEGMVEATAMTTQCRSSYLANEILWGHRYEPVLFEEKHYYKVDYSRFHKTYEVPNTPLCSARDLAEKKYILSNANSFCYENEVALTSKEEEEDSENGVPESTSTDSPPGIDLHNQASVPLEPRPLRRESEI
TRPC6 inhibitor – inhibitors of mouse TRPC6 channel | Q61143 | HEK293-TRPC6, membrane potential dye, ACh-evoked depolarization; active compounds read low | B-score at 10 µM | 1.1% of 310,000 active | AID 2553;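 active = B-score under library mean minus 3 SD, initial fluorescence not abnormally high, positive integrated signal ratio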;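 also: B-score derived from integrated fluorescence ratio over the kinetic read; more negative B-score means stronger inhibition of depolarization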
TRPC4 inh – TRPC4 (mouse) channel inhibition. 0.39% of 300,000 active. B-score at 10 µM. HEK293 TRPC4beta/mu-opioid, DAMGO-evoked Fluo4 calcium flux; active compounds read low;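 active = B-score over 3 SD under the library average, no early fluorescence shift, positive overall ratio signal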
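Assay system – HEK293 line stably carrying TRPC4beta and mu-opioid receptor · Doses – single dose · Detection – Fluo4 calcium-dye fluorescence, kinetic read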
TRPC4 PAM – allosteric potentiators of mouse TRPC4 channel; Q9QUQ5; HEK293 TRPC4beta/mu-opioid, DAMGO EC20, Fluo-4 Ca2+ flux; active compounds read high; B-score at 10 µM; 0.42% of 310,000 active;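 active = B-score of calcium response area above 5 SD of library B-scores, with initial fluorescence ratio within 5 SD of library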
TRPC4 agonist – TRPC4 (mouse) channel activation; HEK293 TRPC4beta/mu-opioid, Fluo4 calcium fluorescence; active compounds read high; B-score at 10 µM; 0.49% of 310,000 active;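 active = B-score above 5 SD of library B-scores, and initial fluorescence ratio not above library mean plus 5 SD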;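 also: positive B-score marks a calcium rise read as TRPC4 activation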
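Assay system: HEK293 cells stably co-expressing mouse TRPC4beta and mu-opioid receptor / Timing: Fluo4 dye loading 45 min at room temperature, 110 s recording / Signal: Fluo4 calcium-sensitive dye fluorescence, kinetic, 1 Hz baseline / Read-out: integrated baseline-normalised fluorescence ratio, converted to per-well B score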
TRPC6 act – mouse TRPC6 channel activation. Q61143. HEK293-TRPC6 membrane potential dye fluorescence; active compounds read high. B-score at 10 µM. 0.13% of 310,000 active. AID 2550;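 active = B-score of the integrated fluorescence ratio above library mean plus 3 SD, and starting fluorescence ratio within library mean plus 5 SD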;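 also: higher score means more depolarization so channel activation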
TRPC4 sel inh 2 – mouse TRPC4 off-target activity of TRPC6 inhibitors, second screen | HEK293 TRPC4/MOR, membrane potential dye fluorescence; channel activated by saturating DAMGO dose | shares compounds with TRPC6 inhibitor | inhibition, % at 10 µM | 42% of 920 active;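 active = compounds whose fluorescence signal differed from control wells by over 3 SD, either direction, in both duplicate plates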
TRPC4 spec – mouse TRPC4 off-target activity of TRPC6 inhibitors. HEK293 TRPC4/mu-opioid, membrane potential fluorescence. activity change, negative = inhibition, % at 10 µM. 61% of 920 active. shares compounds with TRPC6 inhibitor;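 active = rise or fall in signal beyond 3 SD of buffer-only wells in both replicate plates, either sign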;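 also: integrated kinetic ratio of fluorescence range over baseline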
HEK293 MPD ctr 2-1 – second counter-screen for TRPC6 inhibitors: parental HEK293 cells. shares compounds with TRPC6 inhibitor. parental HEK293 membrane potential dye fluorescence; maximal acetylcholine challenge after compound addition. signal change vs control, % at 10 µM. 31% of 920 active;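 active = membrane potential signal moving either way by over 3 SD of the maximum-effect control, in both duplicate plates, meaning non-specific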
HEK293 MPD ctr-1 – counter-screen for TRPC6 inhibitors: effect in parental HEK293 cells. shares compounds with TRPC6 inhibitor. parental HEK293 membrane potential dye fluorescence. membrane potential signal change, % at 10 µM. 60% of 920 active;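 active = membrane potential signal shifting up or down by more than 3 SD of buffer-only wells, on both duplicate plates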
HEK293 MPD ctr-2 – checks TRPC6 modulator effects in parental HEK293 cells; AID 488924; membrane potential dye fluorescence; shares compounds with TRPC6 inhibitor; 51% of 2,400 active; membrane potential signal change, % at 10 µM;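 active = membrane potential signal moves up or down beyond 5 SD from buffer-only wells, on both duplicate plates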
HEK293 MPD ctr 2-2 – second counter-screen for TRPC6 modulators: effect in parental HEK293 cells; 14% of 2,400 active; shares compounds with TRPC6 inhibitor; membrane potential dye fluorescence; after compound, maximal acetylcholine stimulation; inhibition, % at 10 µM;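 active = membrane potential signal drops by more than 5 SD from the mean control signal, in both duplicate plates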
TRPC4 ctr mod – selectivity of TRPC6 modulators against mouse TRPC4; 69% of 2,400 active; AID 488927; shares compounds with TRPC6 inhibitor; HEK293 TRPC4/mu-opioid, membrane potential fluorescence; percent change from control (negative = decrease, positive = increase), % at 10 µM;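 active = membrane potential signal moved up or down beyond 5 SD of buffer control wells, in both duplicate plates, actives on both sides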
TRPC4/MOR inh 2 – second selectivity test of TRPC6 modulators against mouse TRPC4; inhibition, % at 10 µM; HEK293 TRPC4/mu-opioid, membrane potential dye fluorescence; stimulated with maximal-effect DAMGO; 55% of 2,400 active; shares compounds with TRPC6 inhibitor;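 active = drop in membrane potential signal beyond 5 SD of the control wells in both duplicate plates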;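 also: TRPC4 counter screen for TRPC6 hits run under conditions tuned for TRPC6 not TRPC4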
TRPC6 inh conf – confirmation of mouse TRPC6 inhibitors. shares compounds with TRPC6 inhibitor. HEK293-TRPC6, membrane potential dye, ACh-evoked depolarization. inhibition, % at 10 µM. 43% of 3,300 active;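 active = fluorescence ratio falls more than 5 SD below the full-stimulation control mean, in both duplicate runs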;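 also: integrated fluorescence ratio of peak minus minimum over baseline after agonist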
TRPC6 act confirm – confirmation of mouse TRPC6 activators | shares compounds with TRPC6 inhibitor | HEK293-TRPC6 membrane potential dye fluorescence, FDSS | activation, % at 10 µM | 11% of 2,800 active | AID 488961;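 active = ratio signal rise beyond 5 SD above unstimulated control wells' mean, seen in both duplicate runs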
Of the large screens only hits and unclear results are named; the others gave an inactive call (follow-up assays come after a bar, where shown). Sampled rows, rich in hits. Any-hit rate of the full collection: about 2.9%.

CN(C)CCN(C(=O)c1ccc(S(=O)(=O)N(C)c2ccccc2)cc1)c1nc2cc3c(cc2s1)OCO3	none
CCCCN(CCCC)c1nc(OC)nc(-n2nnc(C(C)=O)c2C)n1	TRPC6 act 11 | HEK293 MPD ctr-2 240% | HEK293 MPD ctr 2-2 inactive | TRPC4 ctr mod 57% | TRPC4/MOR inh 2 inactive | TRPC6 inh conf inactive | TRPC6 act confirm 96%
O=C(CC1C(=O)NCCN1Cc1c(F)cccc1Cl)NCCCN1CCCC1=O (stereo not drawn)	none
CC(C)COc1cccc(-c2cc(C(=O)N/N=C/c3ccncc3)c3ccccc3n2)c1	none
Cc1noc(NS(=O)(=O)c2ccc(NC(=O)COc3ccc(Cl)cc3Cl)cc2)c1C	TRPC6 inhibitor -5.79 | HEK293 MPD ctr-2 inactive | HEK293 MPD ctr 2-2 inactive | TRPC4 ctr mod inactive | TRPC4/MOR inh 2 inactive | TRPC6 inh conf inactive | TRPC6 act confirm inactive
CCN(CC)CCN1C(=O)c2ccccc2NC1c1ccc(Br)cc1 (stereo not drawn)	TRPC6 inhibitor -6.7 | HEK293 MPD ctr-2 inactive | HEK293 MPD ctr 2-2 inactive | TRPC4 ctr mod 18% | TRPC4/MOR inh 2 42% | TRPC6 inh conf inactive
CCOc1ccccc1C1c2[nH]c3ccccc3c2C[C@H]2C(=O)N(C3CCN(Cc4ccccc4)CC3)CC(=O)N12 (stereo partly drawn)	none
CSCc1cc(N(C)c2ccccc2)nc(-c2ccccn2)n1	TRPC6 inhibitor -7.16 | TRPC4 sel inh 2 inactive | TRPC4 spec inactive | HEK293 MPD ctr 2-1 inactive | HEK293 MPD ctr-1 inactive | TRPC6 inh conf inactive | TRPC6 act confirm inactive
COc1ccc(NC(=O)CN(C)C(=O)c2ccc(NS(=O)(=O)c3cccc([N+](=O)[O-])c3)cc2)cc1	none
N#C/C(C(N)=O)=c1/ccc2c(c1)N1C3=C(CCCC3)CC3CCCCC31N=2 (stereo not drawn)	TRPC6 inhibitor -12 | HEK293 MPD ctr-2 -262% | HEK293 MPD ctr 2-2 82% | TRPC4 ctr mod -52% | TRPC4/MOR inh 2 94% | TRPC6 inh conf 80% | TRPC6 act confirm inactive
CN(C)c1ccc2c(c1)OC(N)=C(C#N)C2c1cccc(F)c1 (stereo not drawn)	TRPC4 agonist 56, TRPC6 act 12 | HEK293 MPD ctr-2 413% | HEK293 MPD ctr 2-2 inactive | TRPC4 ctr mod 30% | TRPC4/MOR inh 2 45% | TRPC6 inh conf inactive | TRPC6 act confirm 44%
CC(Oc1ccc(F)cc1)C(=O)N(CCC1=CCCCC1)c1c(N)n(Cc2ccccc2)c(=O)[nH]c1=O (stereo not drawn)	none
COc1ccccc1N1CCN(CC(O)COCCOc2ccc(Br)cc2)CC1 (stereo not drawn)	none
CC(=O)c1ccc(N2CCN(C(=O)CCC(=O)Nc3ccc4nc(N5CCN(C)CC5)cc(C)c4c3)CC2)cc1	TRPC6 act 13 | HEK293 MPD ctr-2 inactive | HEK293 MPD ctr 2-2 inactive | TRPC4 ctr mod 16% | TRPC4/MOR inh 2 inactive | TRPC6 inh conf inactive | TRPC6 act confirm inactive
COc1ccccc1CNC(=O)C(=O)NCC1OCCCN1S(=O)(=O)c1ccc(F)cc1C (stereo not drawn)	none
O=C(NC(Nc1ncc(S(=O)(=O)c2ccc([N+](=O)[O-])cc2)s1)(C(F)(F)F)C(F)(F)F)c1ccc(Cl)cc1	Kir21 inh -6.91, TRPC6 inhibitor -8.16 | TRPC4 sel inh 2 65.0% | TRPC4 spec 9.8% | HEK293 MPD ctr 2-1 inactive | HEK293 MPD ctr-1 5.0% | TRPC6 inh conf 67.6% | TRPC6 act confirm inactive
Cc1cc(C)cc(NS(=O)(=O)c2c(C(=O)N3CCOCC3)c(C)n(C)c2C)c1	none
CCOC(=O)NC(=O)c1cn(Nc2ccccc2)c(=O)[nH]c1=O	none
CCC(=O)c1ccc2c(c1)N(CCCN(C)C)c1ccccc1S2	TRPC6 inhibitor -6.09 | HEK293 MPD ctr-2 -232.5% | HEK293 MPD ctr 2-2 72.5% | TRPC4 ctr mod -38.0% | TRPC4/MOR inh 2 81.0% | TRPC6 inh conf 70.0% | TRPC6 act confirm inactive
Nc1nc(NCCCN2CCOCC2)nc(Nc2cccc(Cl)c2)c1[N+](=O)[O-]	TRPC6 inhibitor -5.56 | HEK293 MPD ctr-2 inactive | HEK293 MPD ctr 2-2 inactive | TRPC4 ctr mod -18.5% | TRPC4/MOR inh 2 85.5% | TRPC6 inh conf 51.5% | TRPC6 act confirm inactive
COc1ccccc1C(=O)C1CCCN(Cc2cccc3nccnc23)C1 (stereo not drawn)	none
Cc1noc(NC(=O)c2c(-c3c(Cl)cccc3Cl)noc2C)c1[N+](=O)[O-]	none
Brc1ccc(CNc2nc3ccccc3n2CCN2CCCCC2)cc1	TRPC6 inhibitor -5.2 | HEK293 MPD ctr-2 inactive | HEK293 MPD ctr 2-2 inactive | TRPC4 ctr mod 15% | TRPC4/MOR inh 2 89% | TRPC6 inh conf 38% | TRPC6 act confirm inactive
Cc1ccccc1CSCCNC(=O)COc1ccc(Cl)cc1	none
COc1ccc2c(Cl)c(-c3nnc(SCC(N)=O)n3C)sc2c1	none
COc1ccc(C(=O)NC(=S)N2CC(C)OC(C)C2)cc1OC (stereo not drawn)	none
Cc1ccc(S(=O)(=O)c2cc3c(=O)n4cccc(C)c4nc3n(Cc3ccncc3)c2=N)cc1	none
OC(CCN1CCCCC1)(c1ccccc1)C1CCCCC1 (stereo not drawn)	TRPC6 inhibitor -5.18 | HEK293 MPD ctr-2 208.5% | HEK293 MPD ctr 2-2 80.0% | TRPC4 ctr mod 42.0% | TRPC4/MOR inh 2 inactive | TRPC6 inh conf 78.5%
